From PubChem
CCR6 antag: blocks CCL20-driven beta-arrestin recruitment at human CCR6; P51684; CHO-K1 CCR6 PathHunter beta-arrestin, luminescence, CCL20-stimulated; inhibition, % at 20 µM; 0.49% of 340,000 active;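 active means compounds whose inhibition of the agonist-driven luminescence signal at 20 µM reaches about 50%, limit read from the data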;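 further: cells stimulated with CCL20 at 14 nM final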
APJ antagonist: blocks the human apelin receptor APJ | P35414 | CHO-K1 APJ beta-arrestin complementation, luminescence | inhibition, % at 20 µM | 0.32% of 330,000 active | AID 2521;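 active means inhibition above about 40% at 20 µM, limit read from the data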;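 further: cells challenged with 10 nM apelin-13 agonist together with compound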
CXCR6 block: CXCR6 (human) receptor inhibition; O00574; 0.36% of 360,000 active; inhibition, % at 20 µM; AID 602244; CHO-K1 PathHunter CXCR6 beta-arrestin, luminescence; in the data active means inhibition above about 34%, passing the limit was not always enough;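 further: antagonist mode with CXCL16 agonist at 10 nM final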
Target sequence (O00574 whole entry, looked up): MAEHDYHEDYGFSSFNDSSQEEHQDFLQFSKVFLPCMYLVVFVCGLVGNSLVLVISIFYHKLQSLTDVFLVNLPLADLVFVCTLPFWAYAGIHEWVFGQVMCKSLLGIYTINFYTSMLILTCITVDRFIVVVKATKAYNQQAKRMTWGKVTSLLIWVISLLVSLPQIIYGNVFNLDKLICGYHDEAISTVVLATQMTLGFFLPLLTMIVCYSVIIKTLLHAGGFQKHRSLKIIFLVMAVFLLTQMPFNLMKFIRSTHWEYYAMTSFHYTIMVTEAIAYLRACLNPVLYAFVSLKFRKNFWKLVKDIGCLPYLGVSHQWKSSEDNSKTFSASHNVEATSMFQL
APJ ag: APJ receptor agonism; P35414; activation, % at 20 µM; 0.11% of 330,000 active; AID 2520; CHO-K1 APJ PathHunter beta-arrestin, luminescence; 0% DMSO wells, 100% apelin;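 active means activation more than six SD over the plate average, tested at 20 µM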
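Test system: CHO-K1 APJ beta-arrestin complementation cell line | Compound: Single test compound dose, 20 µM final, 1% DMSO | Incubation: Compound 90 min 25 °C, reagent 1 h | Measured by: beta-gal luminescence | Read-out basis: APJ–arrestin association signal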
EBI2 block: blocks human EBI2 receptor beta-arrestin signaling; P32249; EBI2 beta-arrestin recruitment, luminescence, 7a,25-OHC stimulated; inhibition, % at 5 µM; 0.81% of 360,000 active; AID 651636; in the data active means inhibition above about 38%;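 further: enzyme fragment complementation signal reports receptor beta-arrestin coupling in cells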
EBI2 antag conf: confirmation of human EBI2 receptor antagonists; shares compounds with EBI2 block; EBI2 beta-arrestin luminescence, 7a,25-OHC antagonism; inhibition, % at 5 µM; 29% of 2,400 active; AID 651997;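 active means inhibition of at least 50%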
EBI2 agonist: counter-screen for EBI2 antagonists: EBI2 agonist activity; shares compounds with EBI2 block; EBI2-expressing cells, agonist mode, luminescence, 60 min; 0% vehicle, 100% 7α,25-dihydroxycholesterol control; activation, % at 5 µM; 2,400 tested, under 10 active; AID 652000;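 active means activation of at least 50%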
bGal cs: inhibits E. coli beta-galactosidase, counter-screen for EBI2 antagonists; 1% of 2,400 active; shares compounds with EBI2 block; inhibition, % at 5 µM; purified beta-galactosidase, luminescent Galacton Star, 15 min; AID 652176;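 active means replicate-average signal at least 3 plate SD below neutral wells, shown as high inhibition, flagging enzyme-inhibiting false positives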;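 further: higher means stronger loss of beta-gal luminescence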
Each line names hits and unclear results; the compound was inactive in the other large screens (follow-up assays come after a bar, where shown). An excerpt weighted towards active compounds, which were near 1.5% of everything screened.

O=C(NCc1ccc(F)cc1)C1CCN(S(=O)(=O)c2cccnc2)CC1	none
NC(=O)CN(c1ccc([N+](=O)[O-])cc1)S(=O)(=O)c1ccccc1	none
O=C(/C=C/c1ccc(Br)cc1)NC(=S)N1CCOCC1	EBI2 block 64 | EBI2 antag conf inactive | EBI2 agonist inactive | bGal cs inactive
O=C(CSc1ccc([N+](=O)[O-])cc1)Nc1ccccc1N1CCOCC1	none
O=C(c1cc(Br)c(Br)s1)N1CCN(C/C=C/c2ccccc2)CC1	EBI2 block 65 | EBI2 antag conf inactive | EBI2 agonist inactive | bGal cs inactive
COc1ccc(N=C2C(=O)Nc3ccccc32)cc1	none
Cc1ccc(C(=O)N2CCC(C(=O)c3ccc(Cl)cc3)CC2)cc1	EBI2 block 61 | EBI2 antag conf inactive | EBI2 agonist inactive | bGal cs inactive
Cc1cc(C)n(CC(=O)NNC(=O)CCNC(=O)c2ccccc2Cl)n1	none
CCc1ccc(OCC(=O)N2CCN(c3ccccc3F)CC2)cc1	EBI2 block 64.7 | EBI2 antag conf 75.5 | EBI2 agonist inactive | bGal cs inactive
Cc1oc2c(c1C(=O)c1ccc(Cl)cc1)C(=O)C(=O)c1ccccc1-2	none (no result: APJ antagonist, APJ ag)
COc1ccc(C(=O)Cn2c(C(=O)/C=C/c3ccccc3)nc3ccccc32)cc1	EBI2 block 53.1 | EBI2 antag conf inactive | EBI2 agonist inactive | bGal cs inactive
CCc1ccc(N2CC(C(=O)Nc3cc(C)ccc3F)CC2=O)cc1 (stereo not given)	EBI2 block 52.7 | EBI2 antag conf inactive | EBI2 agonist inactive | bGal cs inactive
O=C(NCc1ccc(Cl)cc1)c1ccc(S(=O)(=O)N2CCCCC2)cc1	EBI2 block 49 | EBI2 antag conf inactive | EBI2 agonist inactive | bGal cs inactive
CC(OC(=O)/C=C/c1ccco1)C(=O)NC1CCCCC1 (stereo not given)	none (no result: CCR6 antag, APJ antagonist, APJ ag)
Cc1sc2ncnc(N3CCC(C(=O)NNC(=O)COc4ccc(Br)cc4)CC3)c2c1C	EBI2 block 56.9 | EBI2 antag conf inactive | EBI2 agonist inactive | bGal cs inactive
COCCNC(=O)C1(C)CCCN(Cc2ccc(Oc3ccccc3)cc2)C1 (stereo not given)	none (no result: CCR6 antag, APJ antagonist, APJ ag)
O=C(NCCc1ccc(Cl)cc1)C1CCN(S(=O)(=O)N2CCCCC2)CC1	EBI2 block 44 | EBI2 antag conf inactive | EBI2 agonist inactive | bGal cs inactive
Cc1ccc(/C=C/C(=O)c2ccc(C)cc2)cc1	EBI2 block 61 | EBI2 antag conf 66 | EBI2 agonist inactive | bGal cs inactive
CCOc1ccc2nc(N/C(N)=N/C(=S)Nc3ccc(OC)cc3)nc(C)c2c1	EBI2 block 43.8 | EBI2 antag conf inactive | EBI2 agonist inactive | bGal cs inactive
CNC(=S)N1N=C(c2ccc(C)cc2)CC1c1ccc(OC)c(OC)c1 (stereo not given)	none
O=C(NC1CCCC1)C1CCN(C(=O)c2ccc(-c3ccccc3)cc2)CC1	EBI2 block 49 | EBI2 antag conf inactive | EBI2 agonist inactive | bGal cs inactive
Cc1ccc(NC(=O)CCC(=O)OCc2ccc(Br)cc2)cc1	none
O=C(c1cc(=O)c2ccccc2o1)N1CCN(c2cccc(Cl)c2)CC1	EBI2 block 51 | EBI2 antag conf inactive | EBI2 agonist inactive | bGal cs inactive
Cc1ccc(OCC(=O)N2CCN(c3nnc(-c4ccc(C)cc4)c4ccccc34)CC2)cc1	EBI2 block 87.1 | EBI2 antag conf 83.7 | EBI2 agonist inactive | bGal cs inactive
CCOc1ccc(/C=C2\SC(N3CCCCC3)=NC2=O)cc1	EBI2 block 74 | EBI2 antag conf 50 | EBI2 agonist inactive | bGal cs inactive
Cc1ccc2oc(=O)c3cnn(CC(=O)N4CCc5ccccc5C4)c3c2c1	EBI2 block 47 | EBI2 antag conf inactive | EBI2 agonist inactive | bGal cs inactive
O=c1c2oc3ccccc3c2ncn1Cc1cccc(Cl)c1	EBI2 block 48.5 | EBI2 antag conf inactive | EBI2 agonist inactive | bGal cs inactive
CCOc1ccc(C(=O)C2CCN(C(=O)c3ccc([N+](=O)[O-])cc3)CC2)cc1	EBI2 block 84 | EBI2 antag conf 53 | EBI2 agonist inactive | bGal cs inactive
COc1ccc(COC(=O)C2CCN(C(=O)c3ccc(Cl)cc3)CC2)cc1F	EBI2 block 49 | EBI2 antag conf inactive | EBI2 agonist inactive | bGal cs inactive
O=C(Nc1ccc2c(c1)OCO2)c1csc([C@@H]2O[C@H](CO)[C@H](O)[C@H](O)[C@H]2O)n1	none (no result: CCR6 antag, APJ antagonist, APJ ag)
Nc1cccc(/C=C/c2ccncc2)c1	none
NC(=O)c1ccccc1NC(=O)c1cccc(C(=O)Nc2ccccc2C(N)=O)n1	none
Cc1noc(C)c1CSCC(=O)Nc1ccccc1N1CCCCC1	none (no result: CCR6 antag)
COc1cccc(-c2csc(N3CCN(C(=O)Nc4ccc(Cl)cc4)CC3)n2)c1	EBI2 block 42 | EBI2 antag conf inactive | EBI2 agonist inactive | bGal cs inactive
Cc1ccc(P(=O)(O)c2ccc(C)cc2)cc1	none
c1ccc(OCC2CCNCC2)nc1	none
COc1ccc([C@H]2CC(=O)C[C@@H](CCn3cc(-c4ccncc4)nn3)O2)cc1	none (no result: CCR6 antag, APJ antagonist, APJ ag)
O=C(NN1C(=O)/C(=C/c2cccs2)SC1=S)c1cccnc1	none
CCOc1ccc(/C=N/OCC(=O)NC(c2ccccc2)c2ccccc2)cc1	EBI2 block 79.5 | EBI2 antag conf 59.9 | EBI2 agonist inactive | bGal cs inactive
N#CCCn1cc(C(=O)CN2C(=O)NC3(CCc4ccccc43)C2=O)c2ccccc21 (stereo not given)	none (no result: CCR6 antag, APJ antagonist, APJ ag)
COc1cc2nc(SCc3c(C)noc3C)n(CCC3=CCCCC3)c(=O)c2cc1OC	EBI2 block 46.5 | EBI2 antag conf inactive | EBI2 agonist inactive | bGal cs inactive
Cc1ccc(Oc2cnc3ccccc3n2)cc1	none
Cc1nn(-c2ccccc2)c(C)c1C(=O)OC(C)C(=O)Nc1ccc(C(N)=O)cc1 (stereo not given)	none
CC(C)(C)N1C(=O)c2ccccc2NC(=O)C1C(=O)NCc1ccco1 (stereo not given)	none (no result: CCR6 antag, APJ antagonist, CXCR6 block, APJ ag)
O=C(NCc1ccc(Cl)cc1)C1CCN(S(=O)(=O)c2ccc(F)cc2)CC1	EBI2 block 51 | EBI2 antag conf inactive | EBI2 agonist inactive | bGal cs inactive
CCOc1ccc(NCc2nnc(SCC(=O)Nc3nc(-c4ccccc4)cs3)n2-c2ccccc2)cc1	EBI2 block 46.1 | EBI2 antag conf inactive | EBI2 agonist inactive | bGal cs inactive
